# Test results from ChEMBL document CHEMBL4513216, “Probing the Open Global Health Chemical Diversity Library for Multistage-Active Starting Points for Next-Generation Antimalarials” (ACS Infect Dis, 2020).
# Test: Toxicity liver stage against HepG2, at 10uM
# Type: cell-based
# Parameters: test concentration 10 uM, cell line HepG2-A16-CD81EGFP
# Conditions: human, HepG2-A16-CD81EGFP cells; read-out: INHIBITION
# In short: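 Uninfected HepG2-A16-CD81EGFP cells, 3 × 10^3 per well, 1536-well, plated on prespotted compound at 10 μM final, parasite-free screening media added to match infected plates; puromycin 10 μM positive, DMSO 0.5% negative; run in parallel with 48 h PbLuc assay at 37 °C, 5% CO2; viability by CellTiter-Glo luminescence, normalized to controls.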
row,Structure (SMILES),cytotoxicity at 10 µM [%]
1,CCCC(O)CN1CC(C)(C)CN(C(=O)c2ccc(Cl)cc2)CC1=O (stereo unspecified),2.78
2,CCOC(=O)[C@@H]1CN2CCNC[C@@H]2[C@H]1c1ccccc1,3.88
3,CCC(C)[C@H](NC(=O)c1cc(F)ccc1-n1cnnn1)C(=O)OC (stereo partly specified),2.53
4,COC(=O)c1cc2c(=O)n(C3CCCC3)ccc2nc1C,-43.9
5,CCCn1[nH]c(CNc2cccc(Cl)c2)nc1=O,0.566
6,COc1ccc2cc(NC(=O)CCCNc3ncccn3)cnc2c1,-50.5
7,O=S(=O)(NCC(O)c1ccoc1)c1ccc(Cl)s1 (stereo unspecified),-9.34
8,O=C(Cn1cccn1)N1CCC(Oc2cnccn2)CC1,7.11
9,COc1cc(C(=O)NCCc2ccccc2OC)on1,0.409
10,CC(C)N1CCCc2sc(C(=O)NC3CC3)nc21,-143
11,CS(=O)(=O)NC[C@]12COC[C@H]1CN(C(=O)CCc1ccccc1)C2,-1.23
12,Cc1ccccc1CS(=O)(=O)c1nnc(C(C)NC(=O)OC(C)(C)C)o1 (stereo unspecified),-1
13,Cc1c(S(=O)(=O)NCC(C)C)cnn1C,4.54
14,Cc1ccc(CNc2n[nH]c(C)n2)cc1,-2.25
15,CCc1cc(=O)n(CC(=O)N2CCCC2)c(-c2cccc(F)c2)n1,6.75
16,CN1CCCC(c2nnc3n2CCN(S(=O)(=O)c2ccccc2Cl)C3)C1 (stereo unspecified),-2.92
17,Cc1cc(N(C)C)cc(C2CCN(S(=O)(=O)c3cccs3)C2)n1 (stereo unspecified),7.17
18,O=c1c(CN2CC3CCCN3C[C@@H]2CCO)coc2ccc(Cl)cc12 (stereo partly specified),3.19
19,Cc1noc(C)c1-c1cccc(CC2CCN(C(=O)c3cc[nH]n3)C2)n1 (stereo unspecified),2.31
20,CCn1cc(CN2C[C@@H]3CCCN3C[C@@H]2CCSC)c(C)n1,3.29
21,CC(C(=O)NCc1cccs1)N1CCN(Cc2nccn2C)CC1 (stereo unspecified),-14.5
22,O=C(c1cn(-c2ccc(C(F)(F)F)cn2)nn1)N1CCCCCC1,-57.4
23,CN(Cc1cnn(C)c1)CC(O)c1ccc2c(c1)OCO2 (stereo unspecified),-9.98

row,Structure (SMILES),cytotoxicity at 10 µM [%]
1,N#Cc1cc(F)ccc1Cn1cncn1,11.4
2,CC(C(=O)NC1CC1)S(=O)(=O)Cc1noc(C(C)(C)C)n1 (stereo unspecified),9.42
3,CC(NCc1nnc2n1CCCC2)c1nc(Cc2ccccc2)no1 (stereo unspecified),-45.1
4,N#CCCN(CCC#N)C(=O)c1cccc(N2CCNC2=O)c1,-18.7
5,Cc1ccccc1C(=O)NCC(=O)NCc1ccccn1,-11.9
6,NC(=O)CCCNC(=O)Cc1csc(Cc2ccccn2)n1,-4.56
7,COc1cc2c(cc1CNC(=O)Cc1cc(C)[nH]n1)OC(C)C2 (stereo unspecified),-13.8
8,NS(=O)(=O)CCNC(=O)c1cc(Br)c2c(c1)OCCO2,1.06
9,COc1cc(C)ccc1OCC(=O)NS(=O)(=O)c1cc(F)ccc1F,2.15
10,CCc1cccc(NS(=O)(=O)c2cc(C)c(C(=O)O)s2)c1,-1.23
11,N#Cc1cccnc1NCCNC(=O)N1CCN2CCCCC2C1 (stereo unspecified),0.242
12,CC(CNS(=O)(=O)c1cccc(Cl)c1)N1CCN(C)CC1 (stereo unspecified),9.26
13,CC(CNC(=O)Nc1ccc(F)cc1Br)N1CCOCC1 (stereo unspecified),9.21
14,CCOC(C)c1noc(CN2CCCN(c3ccccn3)CC2)n1 (stereo unspecified),-4.05
15,O=C(NS(=O)(=O)c1ccc(C2CCCCC2)cc1)C1COCCO1 (stereo unspecified),7.02
16,Cc1occc1C(=O)NC1CCN(C(=O)Nc2cccnc2)CC1,8.98
17,Cc1cccc(CCNC(=O)CCS(=O)(=O)C2CCCC2)c1,9.27
18,Cc1cccc(C2CCCN2C(=O)CN(C)S(C)(=O)=O)c1C (stereo unspecified),12.3
19,CCOCC(=O)NC(C#N)c1cnn(-c2ccccc2)c1 (stereo unspecified),-4.39
20,COCCOC1CCN(C(=O)NCc2coc3ccccc23)CC1,-8.93
21,Cc1ccnc(NCc2ccccc2N2CCOCC2)n1,-0.268
22,CN1CCN(c2ccc(Br)cc2NC(=O)c2ccco2)CC1,-6.09
23,Cc1nc(NC(=O)OC(C)(C)C)sc1C(=O)O,7.89

row,Structure (SMILES),cytotoxicity at 10 µM [%]
1,c1ccc2nc(NCC3(N4CCOCC4)CCSC3)cnc2c1 (stereo unspecified),12.7
2,NCc1ccc(N2CCN(c3ncccn3)CC2)c(F)c1,-50.8
3,Cn1cc(CCCN2CCN(Cc3cccc(O)c3)CC2)cn1,-52.5
4,CC(C)c1noc(CCCC(=O)NCCOc2ccccc2)n1,1.03
5,CCOc1cccc(C(=O)NCCC(=O)Nc2ccncc2)c1,2.37
6,Cn1c2c(c(=O)n1C)CN(C(=O)c1cccc(F)c1)CCC2,-101
7,Cc1nc2c(c(NC(C)C)n1)CCN(C(=O)CCO)CC2,-109
8,CN(C)C(=O)CO[C@H]1CO[C@@]2(CCN(S(C)(=O)=O)C2)C1,-106
9,O=C(c1ncccn1)N1C[C@@H]2COC[C@]2(COc2cccnc2)C1,-91.5
10,COCC1CN(C(=O)Cc2ccsc2)Cc2c1cnn2C (stereo unspecified),-67
11,CN1CCN(Cc2ccc(F)cc2)Cc2cccnc21,-80.2
12,CN(C)C(=O)COCC1CN(Cc2ccsc2)Cc2nccn2C1 (stereo unspecified),-72.3
13,O=C(NC1CCC1)c1c2c(N3CCCC3)ncnc2n2ccccc12,-82.4
14,CC(=O)NCC(=O)N1Cc2nccn2CC(Cn2cccn2)C1 (stereo unspecified),2.44
15,Cc1ncc(CC(=O)N2CCC3(CCC(=O)N(CCO)C3)CC2)c(=O)[nH]1,-44.7
16,O=S(=O)(NCc1cc2n(n1)CCNC2)c1ccc(OC(F)(F)F)cc1,11.5
17,Cc1ncsc1CN(Cc1ccccc1)Cc1ncc[nH]1,-3.22
18,Cc1ccc(CN(CCN(C)C)C(=O)Nc2cnn(C)c2)s1,4.16
19,CC(C)=CCC1(C(=O)O)CCCN(c2cc(N)ncn2)C1 (stereo unspecified),10.1
20,CO[C@@]1(C)C[C@@H](O)C12CCN(C(=O)CCn1c(C)cccc1=O)CC2,3.43
21,COc1ccc(-c2nc(CN3CCCC(OC)C3)c(C)o2)c(F)c1 (stereo unspecified),-37.8
22,CC(=O)N[C@@H]1CN(CC(=O)NCc2ccccc2C)C[C@H]1C(C)C,4.25
23,O=C(Cn1cccc1)NCC1CCN(Cc2cc3ccccc3[nH]2)C1 (stereo unspecified),12.6

row,Structure (SMILES),cytotoxicity at 10 µM [%]
1,CC(=O)NC1CCN(c2nc(N(C)C)nc3c2CCCC3)CC1,-10.7
2,Cc1nc2c(c(NCc3cc4ccccc4s3)n1)CCNCC2,-48.3
3,COc1ccc(CC2CN(C(=O)c3ocnc3C)CCO2)cc1 (stereo unspecified),11.4
4,Cc1cc(C(=O)N2C[C@@H](C(=O)O)[C@H](C(C)C)C2)cs1,-10.4
5,Cc1ccccc1N1CCN(C2CCCN(C(=O)CCC(C)C)C2)CC1 (stereo unspecified),-5.95
6,O=C(O)c1ccccc1-c1c(-c2ccccc2)ncn1C[C@H]1CCCN1,6.07
7,Cc1nc(N(C)C/C=C/c2ccccc2)c2cnn(C)c2n1,0.0448
8,O=C(CC1CCc2ccccc21)NC1(C(=O)O)CCOCC1 (stereo unspecified),-2.13
9,O=C1CCCN1CCc1noc(-c2ccc3[nH]cnc3c2)n1,8.74
10,COc1cccc(C(C(=O)O)N(C)Cc2ccc(C)o2)c1 (stereo unspecified),-1.35
11,Cc1cnc(N(C)Cc2cnc3ccccc3n2)nc1N(C)C,6.7
12,COCC1CCN(S(=O)(=O)N2C[C@H](c3ccccc3)[C@@H](N)C2)CC1,1.12
13,COc1ccc(CN2CCN(C3CCc4ccccc4C3)CC2)cc1O (stereo unspecified),-6.55
14,Cc1nc(N2C[C@@H](CN3CCCCC3)[C@@H](CO)C2)c2sccc2n1,-5.12
15,Cc1nn(C)c2nc(NCCCN3CCCC(CO)C3)sc12 (stereo unspecified),-14.2
16,CCc1noc(C)c1C(=O)N1C[C@H](NS(C)(=O)=O)[C@@H](C2CC2)C1,1.23
17,Cc1ccccc1CSc1nc(N)cc(N2CCOCC(CO)C2)n1 (stereo unspecified),-9.23
18,Cc1nc(N)sc1C(=O)N1CCC(C(O)Cc2ccccc2)CC1 (stereo unspecified),2.29
19,CNc1cc(N2CCCC2CNCc2csc(C(C)C)n2)ncn1 (stereo unspecified),-14.9
20,CC(Cn1cccn1)NC(=O)NCCc1cccnc1 (stereo unspecified),-5.25
21,CCn1cnnc1C1CCN(C(=O)c2cc(C)c(C)s2)CC1,-26.9
22,COc1ccccc1COCC(O)CN1CCC(c2ccn[nH]2)CC1 (stereo unspecified),-2.54
23,COc1ccccc1C(O)CNc1c(C#N)c(=O)n(C)c(=O)n1C (stereo unspecified),-2.9

row,Structure (SMILES),cytotoxicity at 10 µM [%]
1,CCC1CN(C(=O)NCc2cccnc2-n2cccn2)CCO1 (stereo unspecified),-12.5
2,Cc1nc(C)n(CC2CCCN2Cc2nc3ccccc3c(=O)[nH]2)n1 (stereo unspecified),-4.35
3,CCN(Cc1nc2c(cnn2C)c(=O)[nH]1)c1ccccc1,-7.36
4,Cc1ncsc1C(=O)N(C)Cc1ccncc1,-0.524
5,CNS(=O)(=O)Cc1ccc(CNC(=O)Nc2cccnc2)cc1,0.684
6,Cc1ccc(S(=O)(=O)Nc2ccc(=O)n(C)c2)cc1,1.07
7,CCOc1ncccc1C(=O)N1CCCCC1c1nccs1 (stereo unspecified),-8.7
8,Cc1ccc(N2CCCC(NCc3nc(C)c(C)o3)C2)nn1 (stereo unspecified),-3.18
9,CNC(=O)[C@@H]1C[C@H]2CN(Cc3nccs3)C[C@H]2N1C,7.73
10,c1ccc(CN2CCc3ncnc(-c4ccncc4)c3CC2)nc1,-73.1
11,Cn1nc(CN2CCCCC2)c2c1CN(C(=O)c1cccc(C#N)c1)C2,-2.21
12,c1cc(CN2C[C@@H]3OCCN(CC4CCCO4)[C@@H]3C2)cs1 (stereo partly specified),-76.9
13,Cc1nc(C2(O)CCCNCC2)sc1CCOc1ccc(F)c(F)c1 (stereo unspecified),-21.4
14,O=C1CCC2(CCN(Cc3ccc(F)cc3)CC2)N1Cc1ccccc1,-1.63
15,Cc1csc([C@H]2C[C@H]3CN(Cc4cc(C)on4)CC[C@@H]3O2)n1,-98
16,c1cncc(OC[C@@H]2CC[C@H]3[C@H](CCN3Cc3cccs3)O2)c1,6.23
17,Cc1c(C2N3CC4(C)CN2CC(C)(C3)C4=O)[nH]c(=O)[nH]c1=O (stereo unspecified),6.57
18,c1ccc(-c2nnc(CN3C[C@H]4CC[C@@H](C3)N(CC3CCC3)C4)o2)cc1,-8.51
19,O=c1[nH][nH]c2cn(-c3ccc(Br)cc3)c(=O)n12,-11.8
